Data as given in ChEMBL document CHEMBL2157941, “Synthesis and characterization of some new quinoline based derivatives endowed with broad spectrum antimicrobial potency” (2012).
Values after ≈ are worked out from the molar mass of the structure shown.

What was measured:
Format in all cases: functional
Pseudomonas aeruginosa = experiment: Antibacterial activity against Pseudomonas aeruginosa MTCC 1688 after 24 hrs by serial broth dilution method; conditions: MTCC 1688, 24 h
In short: (§1)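 Read-out was the individual minimum inhibitory concentration for each bacterial or fungal strain.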

Staphylococcus aureus = experiment: Antibacterial activity against Staphylococcus aureus MTCC 96 after 24 hrs by serial broth dilution method; conditions: MTCC 96, 24 h; in short: as §1
Streptococcus pyogenes = experiment: Antibacterial activity against Streptococcus pyogenes MTCC 442 after 24 hrs by serial broth dilution method; conditions: MTCC 442, 24 h; in short: as §1
Candida albicans = experiment: Antifungal activity against Candida albicans MTCC 227 after 48 hrs by serial broth dilution method; conditions: MTCC 227, 48 h; in short: as §1
Aspergillus niger = experiment: Antifungal activity against Aspergillus niger MTCC 282 after 48 hrs by serial broth dilution method; conditions: MTCC 282, 48 h; in short: as §1
Escherichia coli = experiment: Antibacterial activity against Escherichia coli MTCC 443 after 24 hrs by serial broth dilution method; conditions: MTCC 443, 24 h; in short: as §1
Aspergillus clavatus = experiment: Antifungal activity against Aspergillus clavatus MTCC 1323 after 48 hrs by serial broth dilution method; conditions: MTCC 1323, 48 h; in short: as §1

Row | Structure (SMILES) | MIC (Pseudomonas aeruginosa) [µg/mL] | MIC (Staphylococcus aureus) [µg/mL] | MIC (Streptococcus pyogenes) [µg/mL] | MIC (Candida albicans) [µg/mL] | MIC (Aspergillus niger) [µg/mL] | MIC (Escherichia coli) [µg/mL] | MIC (Aspergillus clavatus) [µg/mL]
1 | O=C1CSC(N2N=C(c3ccc(O)cc3)CC2c2cc3cc(F)ccc3nc2Cl)=N1 (centres undefined) | 250 (≈ 567 µM) | 500 (≈ 1130 µM) | 250 (≈ 567 µM) | 1000 (≈ 2270 µM) | 500 (≈ 1130 µM) | 500 (≈ 1130 µM) | 1000 (≈ 2270 µM)
2 | O=C1CSC(N2N=C(c3ccc(Cl)cc3)CC2c2cc3cc(F)ccc3nc2Cl)=N1 (centres undefined) | 250 (≈ 544 µM) | 50 (≈ 109 µM) | 50 (≈ 109 µM) | 500 (≈ 1090 µM) | 50 (≈ 109 µM) | 500 (≈ 1090 µM) | 100 (≈ 218 µM)
3 | O=C(CN1CCOCC1)Nc1nc(-c2ccc([N+](=O)[O-])cc2)cc(-c2cc3cc(F)ccc3nc2Cl)n1 | 50 (≈ 95.6 µM) | 100 (≈ 191 µM) | 100 (≈ 191 µM) | 100 (≈ 191 µM) | 100 (≈ 191 µM) | 25 (≈ 47.8 µM) | 50 (≈ 95.6 µM)
4 | O=C(CN1CCOCC1)Nc1nc(-c2ccc(F)cc2)cc(-c2cc3cc(F)ccc3nc2Cl)n1 | 50 (≈ 101 µM) | 100 (≈ 202 µM) | 100 (≈ 202 µM) | 100 (≈ 202 µM) | 100 (≈ 202 µM) | 50 (≈ 101 µM) | 100 (≈ 202 µM)
5 | O=C(CN1CCOCC1)Nc1nc(-c2ccc(Cl)cc2)cc(-c2cc3cc(F)ccc3nc2Cl)n1 | 50 (≈ 97.6 µM) | 250 (≈ 488 µM) | 100 (≈ 195 µM) | 250 (≈ 488 µM) | 100 (≈ 195 µM) | 100 (≈ 195 µM) | 100 (≈ 195 µM)
6 | O=C1CSC(N2N=C(c3ccccc3)CC2c2cc3cc(F)ccc3nc2Cl)=N1 (centres undefined) | 250 (≈ 588 µM) | 500 (≈ 1180 µM) | 1000 (≈ 2350 µM) | 1000 (≈ 2350 µM) | 1000 (≈ 2350 µM) | 500 (≈ 1180 µM) | 500 (≈ 1180 µM)
7 | O=C(CN1CCOCC1)Nc1nc(-c2ccccc2[N+](=O)[O-])cc(-c2cc3cc(F)ccc3nc2Cl)n1 | 100 (≈ 191 µM) | 50 (≈ 95.6 µM) | 50 (≈ 95.6 µM) | 100 (≈ 191 µM) | 50 (≈ 95.6 µM) | 100 (≈ 191 µM) | 100 (≈ 191 µM)
8 | O=C(CN1CCOCC1)Nc1nc(-c2ccccc2Cl)cc(-c2cc3cc(F)ccc3nc2Cl)n1 | 100 (≈ 195 µM) | 100 (≈ 195 µM) | 100 (≈ 195 µM) | 500 (≈ 976 µM) | 100 (≈ 195 µM) | 50 (≈ 97.6 µM) | 100 (≈ 195 µM)
9 | O=C1CSC(N2N=C(c3ccccc3Cl)CC2c2cc3cc(F)ccc3nc2Cl)=N1 (centres undefined) | 100 (≈ 218 µM) | 250 (≈ 544 µM) | 50 (≈ 109 µM) | 500 (≈ 1090 µM) | 100 (≈ 218 µM) | 50 (≈ 109 µM) | 50 (≈ 109 µM)
10 | O=C(O)c1cn(C2CC2)c2cc(N3CCNCC3)c(F)cc2c1=O [CIPROFLOXACIN] |  | 50 (≈ 151 µM) | 50 (≈ 151 µM) |  |  | 25 (≈ 75.4 µM) | 
11 | O=C1CSC(N2N=C(c3ccccc3[N+](=O)[O-])CC2c2cc3cc(F)ccc3nc2Cl)=N1 (centres undefined) | 12.5 (≈ 26.6 µM) | 100 (≈ 213 µM) | 25 (≈ 53.2 µM) | 100 (≈ 213 µM) | 25 (≈ 53.2 µM) | 25 (≈ 53.2 µM) | 12.5 (≈ 26.6 µM)
12 | O=C(CN1CCOCC1)Nc1nc(-c2ccccc2O)cc(-c2cc3cc(F)ccc3nc2Cl)n1 | 500 (≈ 1010 µM) | 500 (≈ 1010 µM) | 500 (≈ 1010 µM) | 1000 (≈ 2020 µM) | 250 (≈ 506 µM) | 1000 (≈ 2020 µM) | 500 (≈ 1010 µM)
13 | O=C1CSC(N2N=C(c3cccc(F)c3)CC2c2cc3cc(F)ccc3nc2Cl)=N1 (centres undefined) | 250 (≈ 564 µM) | 500 (≈ 1130 µM) | 500 (≈ 1130 µM) | 100 (≈ 226 µM) | 500 (≈ 1130 µM) | 500 (≈ 1130 µM) | 500 (≈ 1130 µM)
14 | O=C(CN1CCOCC1)Nc1nc(-c2cccc([N+](=O)[O-])c2)cc(-c2cc3cc(F)ccc3nc2Cl)n1 | 100 (≈ 191 µM) | 250 (≈ 478 µM) | 100 (≈ 191 µM) | 250 (≈ 478 µM) | 100 (≈ 191 µM) | 250 (≈ 478 µM) | 500 (≈ 956 µM)
15 | O=C1CSC(N2N=C(c3ccccc3F)CC2c2cc3cc(F)ccc3nc2Cl)=N1 (centres undefined) | 50 (≈ 113 µM) | 100 (≈ 226 µM) | 100 (≈ 226 µM) | 250 (≈ 564 µM) | 50 (≈ 113 µM) | 25 (≈ 56.4 µM) | 500 (≈ 1130 µM)
16 | COc1ccc(C2=NN(C3=NC(=O)CS3)C(c3cc4cc(F)ccc4nc3Cl)C2)cc1 (centres undefined) | 1000 (≈ 2200 µM) | 500 (≈ 1100 µM) | 1000 (≈ 2200 µM) | 1000 (≈ 2200 µM) | 500 (≈ 1100 µM) | 1000 (≈ 2200 µM) | 500 (≈ 1100 µM)
17 | O=C1CSC(N2N=C(c3ccc([N+](=O)[O-])cc3)CC2c2cc3cc(F)ccc3nc2Cl)=N1 (centres undefined) | 100 (≈ 213 µM) | 250 (≈ 532 µM) | 50 (≈ 106 µM) | 250 (≈ 532 µM) | 100 (≈ 213 µM) | 50 (≈ 106 µM) | 100 (≈ 213 µM)
18 | O=C(CN1CCOCC1)Nc1nc(-c2ccc(O)cc2)cc(-c2cc3cc(F)ccc3nc2Cl)n1 | 1000 (≈ 2020 µM) | 1000 (≈ 2020 µM) | 1000 (≈ 2020 µM) | 500 (≈ 1010 µM) | 500 (≈ 1010 µM) | 500 (≈ 1010 µM) | 1000 (≈ 2020 µM)
19 | O=C(CN1CCOCC1)Nc1nc(-c2cccc(F)c2)cc(-c2cc3cc(F)ccc3nc2Cl)n1 | 100 (≈ 202 µM) | 250 (≈ 504 µM) | 250 (≈ 504 µM) | 250 (≈ 504 µM) | 250 (≈ 504 µM) | 100 (≈ 202 µM) | 250 (≈ 504 µM)
20 | O=C(CN1CCOCC1)Nc1nc(-c2ccccc2F)cc(-c2cc3cc(F)ccc3nc2Cl)n1 | 25 (≈ 50.4 µM) | 50 (≈ 101 µM) | 50 (≈ 101 µM) | 100 (≈ 202 µM) | 50 (≈ 101 µM) | 12.5 (≈ 25.2 µM) | 25 (≈ 50.4 µM)
21 | COC1=CC(=O)C[C@@H](C)[C@]12Oc1c(Cl)c(OC)cc(OC)c1C2=O [GRISEOFULVIN] |  |  |  | 500 (≈ 1420 µM) | 100 (≈ 283 µM) |  | 100 (≈ 283 µM)
22 | COc1ccc(-c2cc(-c3cc4cc(F)ccc4nc3Cl)nc(NC(=O)CN3CCOCC3)n2)cc1 | 250 (≈ 492 µM) | 500 (≈ 984 µM) | 250 (≈ 492 µM) | 1000 (≈ 1970 µM) | 250 (≈ 492 µM) | 500 (≈ 984 µM) | 500 (≈ 984 µM)
23 | O=C(CN1CCOCC1)Nc1nc(-c2ccccc2)cc(-c2cc3cc(F)ccc3nc2Cl)n1 | 500 (≈ 1050 µM) | 500 (≈ 1050 µM) | 250 (≈ 523 µM) | 1000 (≈ 2090 µM) | 500 (≈ 1050 µM) | 250 (≈ 523 µM) | 250 (≈ 523 µM)
24 | O=C1CSC(N2N=C(c3ccc(F)cc3)CC2c2cc3cc(F)ccc3nc2Cl)=N1 (centres undefined) | 50 (≈ 113 µM) | 100 (≈ 226 µM) | 25 (≈ 56.4 µM) | 1000 (≈ 2260 µM) | 250 (≈ 564 µM) | 50 (≈ 113 µM) | 100 (≈ 226 µM)
25 | O=C1CSC(N2N=C(c3ccccc3O)CC2c2cc3cc(F)ccc3nc2Cl)=N1 (centres undefined) | 500 (≈ 1130 µM) | 1000 (≈ 2270 µM) | 500 (≈ 1130 µM) | 1000 (≈ 2270 µM) | 1000 (≈ 2270 µM) | 250 (≈ 567 µM) | 1000 (≈ 2270 µM)
26 | O=C1CSC(N2N=C(c3cccc([N+](=O)[O-])c3)CC2c2cc3cc(F)ccc3nc2Cl)=N1 (centres undefined) | 500 (≈ 1060 µM) | 1000 (≈ 2130 µM) | 500 (≈ 1060 µM) | 500 (≈ 1060 µM) | 100 (≈ 213 µM) | 250 (≈ 532 µM) | 50 (≈ 106 µM)
